Test results as given in ChEMBL document CHEMBL4251598, “Development of novel bis-pyrazole derivatives as antitumor agents with potent apoptosis induction effects and DNA damage” (Eur J Med Chem, 2018).
The source made the active and inactive calls.

What was measured:
SMMC-7721 [1] = test: Induction of apoptosis in human SMMC7721 cells assessed as increase in cleaved PARP expression at 3.2 uM after 72 hrs by Western blot analysis relative to control; format: functional, cell-based
Procedure, shortened: (§1)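 Sub-confluent SMMC-7721 cells treated with vehicle, compound or ADM at indicated concentrations for 72 h. Lysed on ice in NP-40/deoxycholate/SDS buffer with PMSF and leupeptin. Up to 50 µg protein run on SDS-PAGE, transferred to PVDF and probed with specific antibodies; ECL detection. Bands quantified by densitometry relative to β-actin, mean ± SD of three experiments.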

SMMC-7721 [2] = test: Antiproliferative activity against human SMMC7721 cells assessed as inhibition of cell proliferation at 25 uM after 72 hrs by MTT assay relative to control; format: functional; conditions: SMMC-7721, 72 h
Procedure, shortened: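 Cells in DMEM with 10% FBS, plated at 10^4 cells/mL, adhered overnight. Treated at 25 μM for 72 h. MTT added for the last 4 h, formazan dissolved in DMSO, A570 read. Inhibition expressed as percent of untreated. Mean + SD from three separate measurements.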

SMMC-7721 [3] = test: Induction of apoptosis in human SMMC7721 cells assessed as apoptotic cells at 0.2 uM after 72 hrs by FITC-Annexin-V/7AAD/propidium iodide staining based flow cytometry relative to control; format: functional
Procedure, shortened: (§2)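 SMMC-7721 cells cultured overnight, then treated in triplicate with 0.2, 0.8 or 3.2 μM, vehicle, or ADM (3.2 μM) for 72 h. Stained with annexin V and PI (methods section: APC-annexin V/7-AAD) for 15 min at room temperature. Mean ± SD of three independent experiments.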

SMMC-7721 [4] = test: Induction of apoptosis in human SMMC7721 cells assessed as apoptotic cells after 72 hrs by FITC-Annexin-V/7AAD/propidium iodide staining based flow cytometry; format: functional, cell-based; procedure, shortened: as §2
[5] = Acute toxicity in ICR mouse assessed as survival at 200 mg/kg, ip measured on day 14; format: organism-based; conditions: in vivo
Procedure, shortened: (§3)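 Female ICR mice, 10 per group, single intraperitoneal injection at 488.3, 390.6, 312.5, 250 or 200 mg/kg, or vehicle control. Survival, eating, drinking, body weight and activity were monitored for up to 14 days after dosing. MTD was defined as the highest dose giving no drug-related moribund state or death, with temporary body-weight loss within 20%. LD50 was calculated from mortality.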

Mus musculus [6] = test: Acute toxicity in ICR mouse assessed as effect on eating behaviour at 200 mg/kg, ip measured up to 14 days post dose; format: organism-based; conditions: in vivo, 336 h; procedure, shortened: as §3
[7] = Acute toxicity in ICR mouse assessed as survival at 488.3 mg/kg, ip measured on day 14; format: organism-based; conditions: in vivo; procedure, shortened: as §3
Mus musculus [8] = test: Acute toxicity in ICR mouse assessed as mouse mortality level at 200, ip measured on day 1 to 3 days post dose; format: organism-based; conditions: in vivo; procedure, shortened: as §3
Mus musculus [9] = test: Acute toxicity in ICR mouse assessed as mouse mortality level at 200 to 312.5 mg/kg, ip measured on day 5 to 14 post dose; format: organism-based; conditions: in vivo; procedure, shortened: as §3
SGC-7901 [10] = test: Potency index, ratio of ADM IC50 to compound IC50 for human SGC7901 cells; format: functional
Mus musculus [11] = test: Acute toxicity in ICR mouse assessed as effect on animal activity at 200 mg/kg, ip measured up to 14 days post dose; format: organism-based; conditions: in vivo, 336 h; procedure, shortened: as §3
HCT-116 = test: Antiproliferative activity against human HCT116 cells after 72 hrs by MTT assay; format: functional, cell-based; conditions: HCT-116, 72 h
Procedure, shortened: (§4)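 Cells in DMEM with 10% FBS, 10^4 cells/mL, adhered overnight at 37 °C, 5% CO2. Treated in triplicate with a range of concentrations for 72 h. MTT (5 mg/mL solution) added for the last 4 h, formazan dissolved in DMSO, absorbance read at 570 nm. IC50 calculated from percent inhibition. Mean ± SD of three independent experiments.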

SMMC-7721 [12] = test: Potency index, ratio of ADM IC50 to compound IC50 for human SMMC7721 cells; format: functional
[13] = Acute toxicity in ICR mouse assessed as survival at 250 mg/kg, ip measured on day 14; format: organism-based; conditions: in vivo; procedure, shortened: as §3
SGC-7901 [14] = test: Antiproliferative activity against human SGC7901 cells after 72 hrs by MTT assay; format: functional, cell-based; conditions: SGC-7901, 72 h; procedure, shortened: as §4
SMMC-7721 [15] = test: Induction of apoptosis in human SMMC7721 cells assessed as increase in Bax expression after 72 hrs by Western blot analysis; format: functional, cell-based; procedure, shortened: as §1
SGC-7901 [16] = test: Potency index, ratio of 5-FU IC50 to compound IC50 for human SGC7901 cells; format: functional
SMMC-7721 [17] = test: Induction of apoptosis in human SMMC7721 cells assessed as reduction in Bcl2 expression after 72 hrs by Western blot analysis; format: functional, cell-based; procedure, shortened: as §1
Mus musculus [18] = test: Acute toxicity in ICR mouse assessed as effect on body weight at 200 mg/kg, ip measured up to 14 days post dose; format: organism-based; conditions: in vivo, 336 h; procedure, shortened: as §3
SMMC-7721 [19] = test: Induction of apoptosis in human SMMC7721 cells assessed as increase in cleaved PARP expression at 0.2 to 3.2 uM after 72 hrs by Western blot analysis relative to control; format: functional, cell-based; procedure, shortened: as §1
Mus musculus [20] = test: Acute toxicity in ICR mouse assessed as mouse mortality level at 312.5 mg/kg, ip measured on day 3 post dose; format: organism-based; conditions: in vivo; procedure, shortened: as §3
L02 = test: Cytotoxicity against human LO2 cells assessed as reduction in cell survival at 0.2 to 5 uM after 72 hrs by MTT assay; format: cell-based; conditions: l02, 72 h
Procedure, shortened: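 LO2 normal liver cells in DMEM with 10% FBS, plated at 10^4 cells/mL, adhered overnight. Exposed to graded concentrations for 72 h alongside SMMC-7721. MTT added for the last 4 h, formazan dissolved in DMSO, A570 read. Percent inhibition, mean ± SD of three independent experiments.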

SMMC-7721 [21] = test: Antitumor activity against human SMMC7721 cells xenografted in BALB/c mouse assessed as tumor growth inhibition at 30 mg/kg, ip measured after 19 days relative to control; format: functional; conditions: SMMC-7721, ip, 456 h, read-out: TGI
Procedure, shortened: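 Female BALB/c nude mice, 5-6 weeks old, inoculated subcutaneously with 10^6 SMMC-7721 cells. At 50-100 mm³ tumours, mice were randomized to ip compound (15 or 30 mg/kg), ADM (15 mg/kg) or vehicle, n = 6 per group. Caliper volume ½(L×W²) measured every 3 days to day 19, with body weight monitored. Tumours excised and weighed at the end.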

Mus musculus [22] = test: Acute toxicity in ICR mouse assessed as mouse mortality level at 200 to 250 mg/kg, ip measured on day 4 post dose; format: organism-based; conditions: in vivo; procedure, shortened: as §3
SMMC-7721 [23] = test: Induction of apoptosis in human SMMC7721 cells assessed as increase in cleaved caspase-3 expression at 0.2 to 3.2 uM after 72 hrs by Western blot analysis relative to control; format: functional, cell-based; procedure, shortened: as §1
[24] = target: Cellular tumor antigen p53 (Homo sapiens) (UniProt P04637); test: Induction of p53 phosphorylation at Ser15 in human SMMC7721 cells after 72 hrs by Western blot analysis; format: cell-based
Procedure, shortened: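 SMMC-7721 cells treated with vehicle, compound at 0.2, 0.8 or 3.2 μM, or ADM for 72 h. Lysates immunoblotted for H2AX pS139, p-p53 (Ser15), total p53 and β-actin, with ECL detection. Signals quantified by densitometry relative to β-actin, mean ± SD of three experiments.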

Chain of Cellular tumor antigen p53 (Homo sapiens) (P04637 whole entry, looked up): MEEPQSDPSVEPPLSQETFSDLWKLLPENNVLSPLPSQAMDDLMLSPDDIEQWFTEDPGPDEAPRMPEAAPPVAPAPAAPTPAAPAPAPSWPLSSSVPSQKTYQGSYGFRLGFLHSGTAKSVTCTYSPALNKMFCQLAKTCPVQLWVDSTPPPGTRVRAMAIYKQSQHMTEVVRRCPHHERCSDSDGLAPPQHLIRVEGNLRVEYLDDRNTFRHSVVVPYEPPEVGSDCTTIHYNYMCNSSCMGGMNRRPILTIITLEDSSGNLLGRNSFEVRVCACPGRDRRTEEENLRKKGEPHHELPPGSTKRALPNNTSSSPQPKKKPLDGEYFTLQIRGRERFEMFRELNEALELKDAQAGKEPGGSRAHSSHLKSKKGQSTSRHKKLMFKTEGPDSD

COc1ccc(Oc2c(/C=N\OCc3c(Cl)c(-c4ccc(Cl)cc4)nn3C)c(C)nn2C)cc1
Activity (SMMC-7721 [1]): Active
inhibition at 25 µM (SMMC-7721 [2]): 80%
Activity (SMMC-7721 [3]): 29.6%
Activity (SMMC-7721 [4]): Dose-dependent effect
survival at 14 day [5]: 100%
Activity (Mus musculus [6]): Non-Toxic
survival at 14 day [7]: 10%
Activity (Mus musculus [8]): Non-Toxic
Activity (Mus musculus [9]): Non-Toxic
Ratio IC50 (SGC-7901 [10]): 2 - 3
Activity (Mus musculus [11]): Non-Toxic
IC50 (HCT-116): 1.26 µM
Ratio IC50 (SMMC-7721 [12]): 2 - 3
survival at 14 day [13]: 70%
IC50 (SGC-7901 [14]): 2.01 µM
Activity (SMMC-7721 [15]): Dose-dependent effect
Ratio IC50 (SGC-7901 [16]): 17 - 50
Activity (SMMC-7721 [17]): Dose-dependent effect
Activity (Mus musculus [18]): Non-Toxic
Activity (SMMC-7721 [19]): Active
Activity (Mus musculus [20]): Non-Toxic
Activity (L02): Non-Toxic
inhibition in vivo at 30 mg/kg (SMMC-7721 [21]): 65.3%
Activity (Mus musculus [22]): Non-Toxic
Activity (SMMC-7721 [23]): Active
Activity [24]: Dose-dependent effect
